Laboratory results as given in ChEMBL document CHEMBL2311453, “Tetrahydropyrroloquinolinone type dual inhibitors of aromatase/aldosterone synthase as a novel strategy for breast cancer patients with elevated cardiovascular risks” (J Med Chem, 2013).

Assays:
Aromatase = molecular target: T1, Aromatase (Homo sapiens, UniProt P11511); assay: Inhibition of human CYP19 using [1beta-3H]androstenedione as substrate by 3H2O method
T1 sequence (P11511 whole entry): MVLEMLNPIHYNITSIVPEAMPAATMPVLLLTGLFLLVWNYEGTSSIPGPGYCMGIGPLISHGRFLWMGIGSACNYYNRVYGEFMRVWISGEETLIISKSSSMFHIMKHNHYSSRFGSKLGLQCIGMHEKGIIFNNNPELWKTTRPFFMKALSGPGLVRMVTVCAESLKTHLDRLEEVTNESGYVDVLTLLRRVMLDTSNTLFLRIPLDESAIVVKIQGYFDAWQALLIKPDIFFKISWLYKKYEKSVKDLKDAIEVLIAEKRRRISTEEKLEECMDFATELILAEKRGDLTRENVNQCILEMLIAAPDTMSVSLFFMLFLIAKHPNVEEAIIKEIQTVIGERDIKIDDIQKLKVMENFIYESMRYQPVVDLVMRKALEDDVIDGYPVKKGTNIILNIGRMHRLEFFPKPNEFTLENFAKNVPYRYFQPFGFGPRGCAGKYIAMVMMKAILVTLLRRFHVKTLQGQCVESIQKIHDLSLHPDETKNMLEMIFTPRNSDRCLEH

[1] = molecular target: T2, Cytochrome P450 11B2, mitochondrial (Homo sapiens, UniProt P19099); assay: Inhibition of human CYP11B2 expressed in hamster V79MZh cells using [1,2-3H]-11-deoxy-corticosterone as substrate; format: cell-based
T2 sequence (P19099 whole entry): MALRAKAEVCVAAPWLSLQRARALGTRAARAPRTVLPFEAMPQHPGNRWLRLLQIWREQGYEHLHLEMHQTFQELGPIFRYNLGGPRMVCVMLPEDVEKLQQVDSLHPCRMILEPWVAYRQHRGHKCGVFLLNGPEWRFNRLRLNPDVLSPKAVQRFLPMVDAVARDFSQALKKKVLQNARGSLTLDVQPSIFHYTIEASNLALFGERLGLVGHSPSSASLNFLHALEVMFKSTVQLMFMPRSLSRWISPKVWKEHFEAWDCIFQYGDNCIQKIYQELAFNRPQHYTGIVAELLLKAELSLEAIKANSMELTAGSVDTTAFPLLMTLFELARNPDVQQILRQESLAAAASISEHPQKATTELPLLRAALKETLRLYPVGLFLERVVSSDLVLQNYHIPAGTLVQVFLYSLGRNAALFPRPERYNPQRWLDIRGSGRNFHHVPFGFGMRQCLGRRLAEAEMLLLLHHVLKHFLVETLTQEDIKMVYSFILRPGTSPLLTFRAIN
How it was run: (§1)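 V79MZh hamster fibroblasts stably expressing human CYP11B1 or CYP11B2, incubated with [1,2-³H]-11-deoxycorticosterone (100 nM) and inhibitor at varying concentrations. IC50 taken as mean of at least three experiments (relative SD under 25%).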

[2] = molecular target: T3, Cytochrome P450 11B1, mitochondrial (Homo sapiens, UniProt P15538); assay: Inhibition of human CYP11B1 expressed in hamster V79MZh cells using [1,2-3H]-11-deoxy-corticosterone as substrate; format: cell-based; how it was run: as §1
T3 sequence (P15538 whole entry): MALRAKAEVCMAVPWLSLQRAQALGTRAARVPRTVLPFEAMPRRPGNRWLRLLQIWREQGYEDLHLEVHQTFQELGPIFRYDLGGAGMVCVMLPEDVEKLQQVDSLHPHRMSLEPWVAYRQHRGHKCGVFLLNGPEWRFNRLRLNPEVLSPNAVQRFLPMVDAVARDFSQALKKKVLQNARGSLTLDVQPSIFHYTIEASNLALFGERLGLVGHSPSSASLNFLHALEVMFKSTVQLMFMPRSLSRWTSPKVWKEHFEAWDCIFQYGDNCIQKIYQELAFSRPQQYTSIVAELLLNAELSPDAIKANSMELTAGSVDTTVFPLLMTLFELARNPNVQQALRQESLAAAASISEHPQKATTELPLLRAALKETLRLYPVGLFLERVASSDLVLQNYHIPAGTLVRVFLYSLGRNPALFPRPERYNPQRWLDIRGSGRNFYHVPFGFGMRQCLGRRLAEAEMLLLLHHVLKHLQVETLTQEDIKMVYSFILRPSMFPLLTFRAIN

V79MZh = assay: Selectivity factor, ratio of IC50 for human CYP11B1 to IC50 for human CYP11B2 expressed in hamster V79MZh cells; format: cell-based
How it was run: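 SF calculated as IC50(CYP11B1)/IC50(CYP11B2). Both IC50s come from V79MZh hamster fibroblasts expressing the human enzyme, with [1,2-³H]-11-deoxycorticosterone at 100 nM as substrate.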

CYP17 = molecular target: T4, CYP17 (Homo sapiens, UniProt P05093); assay: Inhibition of human CYP17 expressed in Escherichia coli using progesterone as substrate at 2 uM; settings: probe progesterone
T4 sequence (P05093 whole entry): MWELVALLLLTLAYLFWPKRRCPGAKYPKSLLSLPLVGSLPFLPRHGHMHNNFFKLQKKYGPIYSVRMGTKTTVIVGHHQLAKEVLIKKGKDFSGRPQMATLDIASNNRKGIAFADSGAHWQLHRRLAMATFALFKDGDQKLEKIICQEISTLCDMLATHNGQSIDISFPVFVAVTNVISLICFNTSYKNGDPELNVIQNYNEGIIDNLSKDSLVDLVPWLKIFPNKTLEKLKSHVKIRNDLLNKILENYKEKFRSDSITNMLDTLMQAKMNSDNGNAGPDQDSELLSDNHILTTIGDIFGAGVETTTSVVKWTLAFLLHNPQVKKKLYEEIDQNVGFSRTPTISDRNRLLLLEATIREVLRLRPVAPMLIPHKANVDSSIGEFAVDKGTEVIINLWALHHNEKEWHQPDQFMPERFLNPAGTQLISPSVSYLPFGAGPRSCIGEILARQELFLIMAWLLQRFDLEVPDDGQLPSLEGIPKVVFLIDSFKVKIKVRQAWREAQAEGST
How it was run: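 Enzyme source was the 90000g sediment of E. coli coexpressing human CYP17 and cytochrome P450 reductase. Progesterone substrate at 25 μM, NADPH cofactor, inhibitor at 2 μM. Percent inhibition is the mean of at least two experiments (SD under 10%).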

COc1ccc(C(c2ccncc2)c2cc3c4c(c2)CCN4C(=O)CC3)cc1 (single isomer, unassigned; (+)) [listing 1 of 2 here]
IC50 (Aromatase): 273 nM | IC50 [1]: 46 nM | IC50 [2]: 1690 nM

O=C1CCc2cc(C(c3ccncc3)c3cccc(F)c3)cc3c2N1CC3 (stereo not given)
IC50 (Aromatase): 74 nM | Ratio IC50 (V79MZh): 6 | IC50 [1]: 88 nM | IC50 [2]: 532 nM

COc1ccc(C(c2ccncc2)c2cc3c4c(c2)CCN4C(=O)CC3)cc1 (single isomer, unassigned; (-)) [listing 1 of 2 here]
IC50 (Aromatase): 92 nM | IC50 [1]: 74 nM | IC50 [2]: 511 nM

CC(C)C(c1ccncc1)c1cc2c3c(c1)CCN3C(=O)CC2 (stereo not given)
IC50 (Aromatase): 889 nM | Ratio IC50 (V79MZh): 1.9 | IC50 [1]: 750 nM | IC50 [2]: 1420 nM

COc1ccccc1C(c1ccncc1)c1cc2c3c(c1)CCN3C(=O)CC2 (stereo not given)
IC50 (Aromatase): 81 nM | Ratio IC50 (V79MZh): 2.2 | IC50 [1]: 128 nM | inhibition at 2 µM (CYP17): 33% | IC50 [2]: 276 nM

COc1cccc(C(c2ccncc2)c2cc3c4c(c2)CCN4C(=O)CC3)c1 (stereo not given)
IC50 (Aromatase): 59 nM | Ratio IC50 (V79MZh): 18 | IC50 [1]: 139 nM | inhibition at 2 µM (CYP17): 50% | IC50 [2]: 2540 nM

O=C1CCc2cc(C(c3ccncc3)c3cc(C(F)(F)F)cc(C(F)(F)F)c3)cc3c2N1CC3 (stereo not given)
IC50 (Aromatase): 246 nM | Ratio IC50 (V79MZh): > 3 | IC50 [1]: 1580 nM | IC50 [2]: > 5000 nM

O=C1CCc2cc(C(c3ccc(F)cc3)c3cccnc3)cc3c2N1CC3 (stereo not given)
IC50 (Aromatase): 140 nM | Ratio IC50 (V79MZh): 0.1 | IC50 [1]: 587 nM | IC50 [2]: 78 nM

O=C1CCc2cc(C(O)c3cccnc3)cc3c2N1CC3 (stereo not given)
IC50 (Aromatase): > 5000 nM | Ratio IC50 (V79MZh): < 0.1 | IC50 [1]: > 5000 nM | IC50 [2]: 750 nM

CC(c1cccnc1)c1cc2c3c(c1)CCN3C(=O)CC2 (stereo not given)
IC50 (Aromatase): > 5000 nM | Ratio IC50 (V79MZh): 0.1 | IC50 [1]: 37 nM | inhibition at 2 µM (CYP17): < 3% | IC50 [2]: 4 nM

COc1ccc(C(c2ccncc2)c2cc3c4c(c2)CCN4C(=O)CC3)cc1 (stereo in doubt; 3k) [listing 1 of 2 here]
Ratio IC50 (V79MZh): 16

C=C(c1cccnc1)c1cc2c3c(c1)CCN3C(=O)CC2
IC50 (Aromatase): > 5000 nM | Ratio IC50 (V79MZh): 0.1 | IC50 [1]: 468 nM | inhibition at 2 µM (CYP17): < 3% | IC50 [2]: 41 nM

O=C1CCc2cc(C(c3ccncc3)c3ccc(F)cc3)cc3c2N1CC3 (stereo not given)
IC50 (Aromatase): 116 nM | Ratio IC50 (V79MZh): 1.6 | IC50 [1]: 56 nM | inhibition at 2 µM (CYP17): 55% | IC50 [2]: 88 nM

COc1ccc(C(c2ccncc2)c2cc3c4c(c2)CCN4C(=O)CC3)cc1 (stereo in doubt; 3k) [listing 2 of 2 here]
IC50 (Aromatase): 124 nM | IC50 [1]: 52 nM | inhibition at 2 µM (CYP17): 53% | IC50 [2]: 810 nM

N#Cc1ccc(C2CCCc3cncn32)cc1 (stereo not given) [FADROZOLE]
inhibition at 2 µM (CYP17): < 3%

COc1ccc(C(c2ccncc2)c2cc3c4c(c2)CCN4C(=O)CC3)cc1 (single isomer, unassigned; (-)) [listing 2 of 2 here]
Ratio IC50 (V79MZh): 6.9

O=C1CCc2cc(C(c3ccccc3)c3cccnc3)cc3c2N1CC3 (stereo not given)
IC50 (Aromatase): 2130 nM | Ratio IC50 (V79MZh): 0.5 | IC50 [1]: 132 nM | IC50 [2]: 68 nM

O=C1CCc2cc(C(c3ccncc3)C3CCCCC3)cc3c2N1CC3 (stereo not given)
IC50 (Aromatase): 74 nM | Ratio IC50 (V79MZh): > 4 | IC50 [1]: 1290 nM | IC50 [2]: > 5000 nM

O=C1CCc2cc(C(c3ccccc3)c3ccncc3)cc3c2N1CC3 (stereo not given)
IC50 (Aromatase): 880 nM | Ratio IC50 (V79MZh): 14 | IC50 [1]: 390 nM | IC50 [2]: 5400 nM

O=C1CCc2cc(Cc3ccncc3)cc3c2N1CC3
IC50 (Aromatase): 2130 nM | Ratio IC50 (V79MZh): 1.1 | IC50 [1]: 204 nM | inhibition at 2 µM (CYP17): 8% | IC50 [2]: 224 nM

C=C(c1ccncc1)c1cc2c3c(c1)CCN3C(=O)CC2
IC50 (Aromatase): 565 nM | Ratio IC50 (V79MZh): 13 | IC50 [1]: 96 nM | inhibition at 2 µM (CYP17): 17% | IC50 [2]: 1230 nM

O=C1CCc2cc(C(c3cccnc3)c3cccc(Cl)c3)cc3c2N1CC3 (stereo not given)
IC50 (Aromatase): 1350 nM | Ratio IC50 (V79MZh): < 0.1 | IC50 [1]: > 5000 nM | IC50 [2]: 36 nM

N#Cc1ccc(C(c2ccc(C#N)cc2)n2cncn2)cc1 [LETROZOLE]
IC50 [1]: 1420 nM | inhibition at 2 µM (CYP17): 7% | IC50 [2]: 2620 nM

O=C1CCc2cc(C(O)(c3ccccc3)c3ccncc3)cc3c2N1CC3 (stereo not given)
IC50 (Aromatase): 105 nM | Ratio IC50 (V79MZh): 8.8 | IC50 [1]: 85 nM | inhibition at 2 µM (CYP17): 43% | IC50 [2]: 745 nM

Cc1cccc(C(c2cccnc2)c2cc3c4c(c2)CCN4C(=O)CC3)c1 (stereo not given)
IC50 (Aromatase): > 5000 nM | Ratio IC50 (V79MZh): < 0.2 | IC50 [1]: > 5000 nM | IC50 [2]: 1220 nM

CC(c1ccncc1)c1cc2c3c(c1)CCN3C(=O)CC2 (stereo not given)
IC50 (Aromatase): 1500 nM | Ratio IC50 (V79MZh): 1.9 | IC50 [1]: 74 nM | IC50 [2]: 140 nM

COc1ccccc1C(c1cccnc1)c1cc2c3c(c1)CCN3C(=O)CC2 (stereo not given)
IC50 (Aromatase): 3660 nM | Ratio IC50 (V79MZh): < 0.3 | IC50 [1]: > 5000 nM | IC50 [2]: 2270 nM

COc1ccc(C(c2ccncc2)c2cc3c4c(c2)CCN4C(=O)CC3)cc1 (single isomer, unassigned; (+)) [listing 2 of 2 here]
Ratio IC50 (V79MZh): 37
